ChEMBL document CHEMBL3627671, “Novel derivatives of nitro-substituted salicylic acids: Synthesis, antimicrobial activity and cytotoxicity” (Bioorg Med Chem, 2015)
≈ marks a conversion by molar mass, not a printed value.

Experiments:
Format in all cases: functional
Nakaseomyces glabratus [1] = test: Antifungal activity against Candida glabrata 20/I after 48 hrs by microdilution broth method
How it was run: (§1)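 CLSI M27-A3 broth microdilution in RPMI 1640 with glutamine, buffered to pH 7.0 with MOPS; DMSO diluent. Yeast inoculum 5 × 10^3 ± 0.2 CFU/mL. Moulds grown on Sabouraud agar 3–10 days before spore harvest, final inoculum 0.5-5 × 10^4 CFU/mL, checked in a Bürker chamber. Incubated dark, humid, 35 °C, read at 24 and 48 h visually and at 540 nm. MIC taken as ≥80% (yeasts) or ≥50% (filamentous) growth reduction versus control.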

Mycobacterium kansasii [2] = test: Antimycobacterial activity against Mycobacterium kansasii 6509/96 after 21 days; details: 6509/96, 504 h
How it was run: (§2)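 Šula's semisynthetic medium micromethod at 37 °C, read after 7, 14 and 21 days. The 1.0 McFarland suspension was diluted 10^-4. MIC determined. 6509/96 is a clinical isolate.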

Enterococcus sp. [3] = test: Antibacterial activity against Enterococcus sp. J 14365/08 after 24 hrs by microdilution broth method; details: J 14365/08, 24 h
How it was run: (§3)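 Mueller-Hinton broth microdilution (modified M07-A07), pH 7.4 (±0.2). Compounds dissolved in DMSO, tested at final 500 to 0.49 µmol/L. Inoculum in sterile water matched to 0.5 McFarland. Incubated in the dark, humid atmosphere, 35 °C, read at 24 and 48 h visually and at 540 nm. MIC taken as ≥95% growth reduction (IC95) versus control.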

Mycobacterium avium [4] = test: Antimycobacterial activity against Mycobacterium avium 330/80 after 14 days; details: 330/80, 336 h
Mycobacterium kansasii [5] = test: Antimycobacterial activity against Mycobacterium kansasii 235/80 after 14 days; details: 235/80, 336 h; how it was run: as §2
[6] = test system: Staphylococcus epidermidis; test: Antibacterial activity against Staphylococcus epidermidis H 6966/08 after 24 hrs by microdilution broth method; details: H 6966/08, 24 h; how it was run: as §3
Lichtheimia corymbifera [7] = test: Antifungal activity against Absidia corymbifera 272 after 48 hrs by microdilution broth method; details: Lichtheimia corymbifera, 272, 48 h; how it was run: as §1
Candida tropicalis [8] = test: Antifungal activity against Candida tropicalis 156 after 48 hrs by microdilution broth method; details: Candida tropicalis, 156, 48 h; how it was run: as §1
Klebsiella pneumoniae [9] = test: Antibacterial activity against Klebsiella pneumoniae D 11750/08 after 48 hrs by microdilution broth method; details: D 11750/08, 48 h; how it was run: as §3
Candida tropicalis [10] = test: Antifungal activity against Candida tropicalis 156 after 24 hrs by microdilution broth method; details: Candida tropicalis, 156, 24 h; how it was run: as §1
Mycobacterium kansasii [11] = test: Antimycobacterial activity against Mycobacterium kansasii 235/80 after 21 days; details: 235/80, 504 h; how it was run: as §2
Trichosporon asahii [12] = test: Antifungal activity against Trichosporon asahii 1188 after 24 hrs by microdilution broth method; details: Trichosporon asahii, 1188, 24 h; how it was run: as §1
Escherichia coli [13] = test: Antibacterial activity against Escherichia coli CCM4517 after 48 hrs by microdilution broth method; details: CCM4517, 48 h; how it was run: as §3
Staphylococcus aureus [14] = test: Antibacterial activity against methicillin-resistant Staphylococcus aureus H 5996/08 after 24 hrs by microdilution broth method; details: H 5996/08, 24 h
[15] = test system: Staphylococcus epidermidis; test: Antibacterial activity against Staphylococcus epidermidis H 6966/08 after 48 hrs by microdilution broth method; details: H 6966/08, 48 h; how it was run: as §3
Aspergillus fumigatus [16] = test: Antifungal activity against Aspergillus fumigatus 231 after 48 hrs by microdilution broth method; details: Aspergillus fumigatus, 231, 48 h; how it was run: as §1
Mycobacterium kansasii [17] = test: Antimycobacterial activity against Mycobacterium kansasii 6509/96 after 7 days; details: 6509/96, 168 h; how it was run: as §2
Staphylococcus aureus [18] = test: Antibacterial activity against Staphylococcus aureus CCM 4516/08 after 24 hrs by microdilution broth method; details: CCM 4516/08, 24 h
Klebsiella pneumoniae [19] = test: Antibacterial activity against Klebsiella pneumoniae D 11750/08 after 24 hrs by microdilution broth method; details: D 11750/08, 24 h; how it was run: as §3
Staphylococcus aureus [20] = test: Antibacterial activity against Staphylococcus aureus CCM 4516/08 after 48 hrs by microdilution broth method; details: CCM 4516/08, 48 h
Klebsiella pneumoniae [21] = test: Antibacterial activity against ESBL-positive Klebsiella pneumoniae J 14368/08 after 24 hrs by microdilution broth method; details: J 14368/08, 24 h; how it was run: as §3
Aspergillus fumigatus [22] = test: Antifungal activity against Aspergillus fumigatus 231 after 24 hrs by microdilution broth method; details: Aspergillus fumigatus, 231, 24 h; how it was run: as §1
Staphylococcus aureus [23] = test: Antibacterial activity against methicillin-resistant Staphylococcus aureus H 5996/08 after 48 hrs by microdilution broth method; details: H 5996/08, 48 h
[24] = test system: Trichophyton mentagrophytes; test: Antifungal activity against Trichophyton mentagrophytes 445 after 48 hrs by microdilution broth method; details: Trichophyton mentagrophytes, 445, 48 h
Pichia kudriavzevii [25] = test: Antifungal activity against Candida krusei E28 after 48 hrs by microdilution broth method; details: E28, 48 h; how it was run: as §1
Mycobacterium kansasii [26] = test: Antimycobacterial activity against Mycobacterium kansasii 235/80 after 7 days; details: 235/80, 168 h; how it was run: as §2
Trichosporon asahii [27] = test: Antifungal activity against Trichosporon asahii 1188 after 48 hrs by microdilution broth method; details: Trichosporon asahii, 1188, 48 h; how it was run: as §1
Mycobacterium avium [28] = test: Antimycobacterial activity against Mycobacterium avium 330/80 after 21 days; details: 330/80, 504 h
Enterococcus sp. [29] = test: Antibacterial activity against Enterococcus sp. J 14365/08 after 48 hrs by microdilution broth method; details: J 14365/08, 48 h; how it was run: as §3
Candida albicans [30] = test: Antifungal activity against Candida albicans ATCC 44859 after 24 hrs by microdilution broth method; details: ATCC 44859, 24 h; how it was run: as §1
Candida albicans [31] = test: Antifungal activity against Candida albicans ATCC 44859 after 48 hrs by microdilution broth method; details: ATCC 44859, 48 h; how it was run: as §1
[32] = test system: Mycobacterium tuberculosis; test: Antimycobacterial activity against Mycobacterium tuberculosis H37Rv 331/88 after 14 days; details: H37Rv 331/88, 336 h
Nakaseomyces glabratus [33] = test: Antifungal activity against Candida glabrata 20/I after 24 hrs by microdilution broth method; how it was run: as §1
[34] = test system: Mycobacterium tuberculosis; test: Antimycobacterial activity against Mycobacterium tuberculosis H37Rv 331/88 after 21 days; details: H37Rv 331/88, 504 h
Escherichia coli [35] = test: Antibacterial activity against Escherichia coli CCM4517 after 24 hrs by microdilution broth method; details: CCM4517, 24 h; how it was run: as §3
Pseudomonas aeruginosa [36] = test: Antibacterial activity against Pseudomonas aeruginosa CCM 1961 after 48 hrs by microdilution broth method; details: CCM 1961, 48 h; how it was run: as §3
[37] = test system: Trichophyton mentagrophytes; test: Antifungal activity against Trichophyton mentagrophytes 445 after 24 hrs by microdilution broth method; details: Trichophyton mentagrophytes, 445, 24 h
Klebsiella pneumoniae [38] = test: Antibacterial activity against ESBL-positive Klebsiella pneumoniae J 14368/08 after 48 hrs by microdilution broth method; details: J 14368/08, 48 h; how it was run: as §3
Pseudomonas aeruginosa [39] = test: Antibacterial activity against Pseudomonas aeruginosa CCM 1961 after 24 hrs by microdilution broth method; details: CCM 1961, 24 h; how it was run: as §3
Mycobacterium kansasii [40] = test: Antimycobacterial activity against Mycobacterium kansasii 6509/96 after 14 days; details: 6509/96, 336 h; how it was run: as §2
Pichia kudriavzevii [41] = test: Antifungal activity against Candida krusei E28 after 24 hrs by microdilution broth method; details: E28, 24 h; how it was run: as §1
Lichtheimia corymbifera [42] = test: Antifungal activity against Absidia corymbifera 272 after 24 hrs by microdilution broth method; details: Lichtheimia corymbifera, 272, 24 h; how it was run: as §1

`O=C(Nc1cccc(Cl)c1)c1cc([N+](=O)[O-])ccc1O` showed an MIC (Nakaseomyces glabratus [1]) greater than 500 µM, an MIC (Mycobacterium kansasii [2]) of 62.5 µM (≈ 18.3 µg/mL) and an MIC (Enterococcus sp. [3]) of 500 µM (≈ 146 µg/mL). For the same compound, the MIC (Mycobacterium avium [4]) was 125 µM (≈ 36.6 µg/mL), the MIC (Mycobacterium kansasii [5]) was 32 µM (≈ 9.37 µg/mL) and the MIC [6] was 62.5 µM (≈ 18.3 µg/mL). It also gave an MIC (Lichtheimia corymbifera [7]) greater than 500 µM, an MIC (Candida tropicalis [8]) greater than 500 µM and an MIC (Klebsiella pneumoniae [9]) greater than 500 µM. For the same compound, the MIC (Candida tropicalis [10]) was greater than 500 µM, the MIC (Mycobacterium kansasii [11]) was 62.5 µM (≈ 18.3 µg/mL) and the MIC (Trichosporon asahii [12]) was greater than 500 µM. For the same compound, the MIC (Escherichia coli [13]) was greater than 500 µM, the MIC (Staphylococcus aureus [14]) was 62.5 µM (≈ 18.3 µg/mL) and the MIC [15] was 62.5 µM (≈ 18.3 µg/mL). The MIC (Aspergillus fumigatus [16]) was 500 µM (≈ 146 µg/mL), the MIC (Mycobacterium kansasii [17]) was 32 µM (≈ 9.37 µg/mL) and the MIC (Staphylococcus aureus [18]) was 31.2 µM (≈ 9.15 µg/mL). The MIC (Klebsiella pneumoniae [19]) was greater than 500 µM, the MIC (Staphylococcus aureus [20]) was 62.5 µM (≈ 18.3 µg/mL) and the MIC (Klebsiella pneumoniae [21]) was greater than 500 µM. It also gave an MIC (Aspergillus fumigatus [22]) of 500 µM (≈ 146 µg/mL), an MIC (Staphylococcus aureus [23]) of 62.5 µM (≈ 18.3 µg/mL) and an MIC [24] of 250 µM (≈ 73.2 µg/mL). It also gave an MIC (Pichia kudriavzevii [25]) greater than 500 µM, an MIC (Mycobacterium kansasii [26]) of 16 µM (≈ 4.68 µg/mL) and an MIC (Trichosporon asahii [27]) greater than 500 µM. It also gave an MIC (Mycobacterium avium [28]) of 125 µM (≈ 36.6 µg/mL), an MIC (Enterococcus sp. [29]) greater than 500 µM and an MIC (Candida albicans [30]) greater than 500 µM. The MIC (Candida albicans [31]) was greater than 500 µM, the MIC [32] was 16 µM (≈ 4.68 µg/mL) and the MIC (Nakaseomyces glabratus [33]) was greater than 500 µM. The MIC [34] was 16 µM (≈ 4.68 µg/mL), the MIC (Escherichia coli [35]) was greater than 500 µM and the MIC (Pseudomonas aeruginosa [36]) was greater than 500 µM. The MIC [37] was 250 µM (≈ 73.2 µg/mL), the MIC (Klebsiella pneumoniae [38]) was greater than 500 µM and the MIC (Pseudomonas aeruginosa [39]) was greater than 500 µM. The MIC (Mycobacterium kansasii [40]) was 62.5 µM (≈ 18.3 µg/mL), the MIC (Pichia kudriavzevii [41]) was 500 µM (≈ 146 µg/mL) and the MIC (Lichtheimia corymbifera [42]) was greater than 500 µM.
`O=C(Nc1cccc(F)c1)c1cc([N+](=O)[O-])ccc1O` gave an MIC (Nakaseomyces glabratus [1]) greater than 500 µM, an MIC (Mycobacterium kansasii [2]) of 62.5 µM (≈ 17.3 µg/mL) and an MIC (Enterococcus sp. [3]) greater than 500 µM. The MIC (Mycobacterium avium [4]) was 125 µM (≈ 34.5 µg/mL), the MIC (Mycobacterium kansasii [5]) was 62.5 µM (≈ 17.3 µg/mL) and the MIC [6] was 125 µM (≈ 34.5 µg/mL). It also gave an MIC (Lichtheimia corymbifera [7]) greater than 500 µM, an MIC (Candida tropicalis [8]) greater than 500 µM and an MIC (Klebsiella pneumoniae [9]) greater than 500 µM. For the same compound, the MIC (Candida tropicalis [10]) was greater than 500 µM, the MIC (Mycobacterium kansasii [11]) was 62.5 µM (≈ 17.3 µg/mL) and the MIC (Trichosporon asahii [12]) was greater than 500 µM. For the same compound, the MIC (Escherichia coli [13]) was greater than 500 µM, the MIC (Staphylococcus aureus [14]) was 125 µM (≈ 34.5 µg/mL) and the MIC [15] was 250 µM (≈ 69.1 µg/mL). It also gave an MIC (Aspergillus fumigatus [16]) greater than 500 µM, an MIC (Mycobacterium kansasii [17]) of 32 µM (≈ 8.84 µg/mL) and an MIC (Staphylococcus aureus [18]) of 125 µM (≈ 34.5 µg/mL). It also gave an MIC (Klebsiella pneumoniae [19]) greater than 500 µM, an MIC (Staphylococcus aureus [20]) of 125 µM (≈ 34.5 µg/mL) and an MIC (Klebsiella pneumoniae [21]) greater than 500 µM. For the same compound, the MIC (Aspergillus fumigatus [22]) was greater than 500 µM, the MIC (Staphylococcus aureus [23]) was 125 µM (≈ 34.5 µg/mL) and the MIC [24] was 500 µM (≈ 138 µg/mL). It also gave an MIC (Pichia kudriavzevii [25]) greater than 500 µM, an MIC (Mycobacterium kansasii [26]) of 16 µM (≈ 4.42 µg/mL) and an MIC (Trichosporon asahii [27]) greater than 500 µM. The MIC (Mycobacterium avium [28]) was 125 µM (≈ 34.5 µg/mL), the MIC (Enterococcus sp. [29]) was greater than 500 µM and the MIC (Candida albicans [30]) was greater than 500 µM. The MIC (Candida albicans [31]) was greater than 500 µM, the MIC [32] was 16 µM (≈ 4.42 µg/mL) and the MIC (Nakaseomyces glabratus [33]) was greater than 500 µM. The MIC [34] was 32 µM (≈ 8.84 µg/mL), the MIC (Escherichia coli [35]) was greater than 500 µM and the MIC (Pseudomonas aeruginosa [36]) was greater than 500 µM. For the same compound, the MIC [37] was 500 µM (≈ 138 µg/mL), the MIC (Klebsiella pneumoniae [38]) was greater than 500 µM and the MIC (Pseudomonas aeruginosa [39]) was greater than 500 µM. The MIC (Mycobacterium kansasii [40]) was 62.5 µM (≈ 17.3 µg/mL), the MIC (Pichia kudriavzevii [41]) was greater than 500 µM and the MIC (Lichtheimia corymbifera [42]) was greater than 500 µM.
